High-throughput results from PubChem.
TMEM16A inh: inhibitors of mouse TMEM16A calcium-activated chloride channel | HEK293 TMEM16A/YFP iodide influx fluorescence, ionomycin | normalized B-score (activity score, 25-100; higher = stronger inhibition) at 10 µM | 310,000 compounds, 1.2% hits | AID 588511;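 active = ratio plate-corrected score three or more library SD toward inhibition, starting fluorescence score within five deviations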;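 also: score derived from kinetic fluorescence span divided by baseline fluorescence per well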
TAAR1 antag: human TAAR1 antagonism; Q96RJ0; CHO RD-HGA16 TAAR1, Fluo-8 calcium fluorescence, antagonist; AID 624466; inhibition, % at 3 µM; 360,000 compounds, 1.5% hits;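 active = inhibition above a per-plate cutoff, the mean inhibition of test compounds on that plate plus 3 SD, cut at about 49% in these data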;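 also: 0% = DMSO plus EC80 beta-PEA response and 100% = DMSO alone without agonist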
Target sequence (Q96RJ0 whole entry, looked up): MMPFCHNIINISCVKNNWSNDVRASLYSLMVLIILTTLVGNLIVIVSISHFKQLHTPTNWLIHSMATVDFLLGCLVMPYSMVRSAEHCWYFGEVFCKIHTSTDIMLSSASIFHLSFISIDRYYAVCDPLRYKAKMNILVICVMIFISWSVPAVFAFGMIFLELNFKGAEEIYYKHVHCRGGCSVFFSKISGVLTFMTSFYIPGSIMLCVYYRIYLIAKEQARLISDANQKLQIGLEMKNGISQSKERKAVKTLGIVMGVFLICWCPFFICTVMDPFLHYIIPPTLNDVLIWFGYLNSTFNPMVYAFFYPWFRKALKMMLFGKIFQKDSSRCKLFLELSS
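Test system – hTAAR1-expressing CHO RD-HGA16 cells, Gα16-coupled · Also added – β-PEA at EC80 concentration, post-compound challenge · Compound – 3 µM, single point · Incubation – dye loading 75 min at 37 °C, then 30 min room temperature · Measured by – Fluo-8 intracellular calcium dye fluorescence, real-time kinetic reads · Benchmarks – vehicle and agonist controls · Replicates – singlicate, one well per test compound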
CRFR2-BP antag: antagonists of CRF-binding protein/CRF-R2 receptor complex. inhibition, % at 11.8 µM. AID 588475. 350,000 compounds, 0.59% hits. HEK293 CRF-R2/CRF-BP, CRF-induced calcium fluorescence;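 active = inhibition of the ligand-induced calcium signal above about 50% at the single tested concentration, limit read from the data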
ANO1 activ: activators or potentiators of mouse TMEM16A chloride channel | 340,000 compounds, 0.3% hits | Q8BHY3 | HEK293 TMEM16A/YFP-H148Q/I152L, iodide quench fluorescence; hits give low values | B-score at 10 µM;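 active = fluorescence-ratio B-score plate-corrected deviation score at least 3 library SD below zero, with starting fluorescence score within 5 deviations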;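 also: channel opened by trigger with iodide after compound preincubation; score built on the fluorescence ratio of max minus min over baseline; more negative score means more quench and so TMEM16A activation or potentiation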
TAAR1 ag: agonists of human TAAR1. Q96RJ0. CHO RD-HGA16 TAAR1, Fluo-8 calcium fluorescence; vehicle wells 0%, saturating PEA agonist 100%. activation, % at 3 µM. 360,000 compounds, 0.99% hits;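 active = activation above the mean activation of all test compounds in the run plus 3 SD, cut at about 38% in these data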
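test system = CHO RD-HGA16 cells carrying human TAAR1 plus Gα16 | schedule = 17-24 h seeding, 75 min 37 °C dye, 30 min RT | compound dosing = 3 µM single concentration | control set = DMSO and PEA EC100 | replicates = n 1 | signal = Fluo-8 fluorescence, 5 s baseline then 140 s kinetic read | measure = percent activation vs PEA EC100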
CRFR2-BP ag: agonists of human CRF-binding protein/CRF-R2 receptor complex. HEK293 CRF-R2/CRF-BP, calcium dye fluorescence (FLIPR); percent of saturating CRF peptide response. activation, % at 13.2 µM. 350,000 compounds, 0.46% hits;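 active = activation of at least 50%, plus an integration ratio under a set limit after plate pattern correction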;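 also: plate controls were neutral control wells without compound for no effect and CRF at EC100 for full effect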
TAAR1 ag confirm: confirmation of human TAAR1 agonists | shares compounds with TAAR1 ag | CHO RD-HGA16 TAAR1, Fluo-8 calcium fluorescence; scaled: DMSO 0%, maximal phenethylamine 100% | activation, % at 3 µM | 2,400 compounds, 82% hits | AID 651783;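 active = activation above a cutoff set at the run's mean compound activation plus 3 SD, cut at about 39% in these data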
Ga16 ag counter: nonselective agonism, TAAR1 counter-screen | shares compounds with TAAR1 ag | CHO-Ga16 parental, Fluo-8 calcium fluorescence; normalized to maximal ATP response, DMSO zero | activation, % at 3 µM | 2,400 compounds, 50% hits;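 active = activation above the run cutoff, the mean activation over all tested wells plus 3 SD, cut at about 12% in these data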;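 also: 0% = DMSO wells and 100% = maximal ATP response on the peak over basal ratio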
TAAR1 desensitize: counter-screen for human TAAR1 agonists: agonists that desensitize TAAR1; shares compounds with TAAR1 ag; CHO RD-HGA16 hTAAR1, Fluo-8 calcium, beta-PEA response inhibition; inhibition, % at 3 µM; 2,400 compounds, 46% hits; AID 651951;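 active = inhibition above the run cutoff, the mean inhibition of all test compounds plus 3 SD, cut at about 49% in these data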;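 also: beta-PEA stimulus applied at its EC80; loss of beta-PEA calcium signal after compound pretreatment read as receptor desensitization; 0% = DMSO with beta-PEA at EC80 and 100% = DMSO alone without agonist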
Ga16 antag count: nonselective Ga16 antagonist in TAAR1 agonist counter-screen | shares compounds with TAAR1 ag | inhibition, % at 3 µM | 2,400 compounds, 39% hits | CHO-Ga16 ATP-induced calcium, Fluo-8 fluorescence;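 active = inhibition above the plate's mean compound inhibition plus 3 SD, computed per plate, cut at about 22% in these data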;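 also: 0% = EC80 ATP with DMSO and 100% = DMSO wells without ATP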
Starred values were filed as active, the others as inactive; i = inactive; x = not tested or not shown. Most compounds without a hit are left out; they make up all but 3.9% or so of the library.

SMILES | TMEM16A inh | TAAR1 antag | CRFR2-BP antag | ANO1 activ | TAAR1 ag | CRFR2-BP ag | TAAR1 ag confirm | Ga16 ag counter | TAAR1 desensitize | Ga16 antag count
CCCCC(CC)CNCC(O)c1ccccc1 (stereo not given) | i | 5 | -27 | i | 53* | -1 | 64* | 5 | 28 | 4
c1cnc(N2CCNCC2)nc1 | i | -20 | 1 | i | 23 | 0 | x | x | x | x
Cc1cccc(CCNCc2cc3cc(C)cc(C)c3[nH]c2=O)c1 | i | 78* | -14 | i | 108* | 1 | 102* | 3 | 90* | 0
COP(=O)(OC)C1(O)C(=O)Nc2ccc(Br)cc21 (stereo not given) | i | -4 | 10 | i | 3 | 2 | x | x | x | x
Cc1cccc(CCNCc2cc3cccc(C)c3[nH]c2=O)c1 | i | 8 | -21 | i | 20 | 2 | x | x | x | x
O=C1NC(=O)C(=Cc2csc3ccccc23)C(=O)N1 | i | 26 | -27 | i | 34 | 2 | x | x | x | x
O=C(/C=C/c1ccc(F)cc1)NC(=S)N1C[C@H]2C[C@H](C1)c1cccc(=O)n1C2 | i | -15 | 9 | i | 1 | -2 | x | x | x | x
Cc1c(C(=O)N2CCC3(CC2)OCCO3)sc2ncnc(N3CCc4ccccc4C3)c12 | i | 11 | -7 | i | 8 | 0 | x | x | x | x
CCOc1ccc([N+](=O)[O-])cc1CNCCc1ccccc1 | i | 27 | 14 | i | 52* | 1 | 66* | 2 | 51* | 18
CCCCCc1nc2c(c(=O)c3ccccc3n2C)c(=O)n1C1CCCCCC1 | i | 85* | -199 | -11* | 125* | 219* | 122* | 96* | 93* | 85*
CCc1ccc(N2C(=O)NC(=O)/C(=C\C=C\c3ccco3)C2=O)cc1 | i | 42 | -86 | i | 73* | 15 | 67* | 26* | 69* | 19
NCCc1ccc(O)cc1 | i | 89* | 12 | i | 118* | -1 | 99* | 3 | 94* | 1
CCC(=O)N1N=C(c2c(O)n(CCc3ccccc3)c(=O)[nH]c2=O)CC1c1ccc(OC)c(OC)c1 (stereo not given) | i | 8 | 16 | i | 0 | 0 | x | x | x | x
Cc1nn(CC(C)C)c(Cl)c1C(=O)NC1CCC(C)CC1 (stereo not given) | i | 4 | 0 | i | -1 | -4 | x | x | x | x
CCCCn1c(O)c(C(CC)=NCCc2ccccc2)c(=O)[nH]c1=O | i | 70* | -26 | i | 58* | 5 | 68* | 7 | 43 | 23*
O=[N+]([O-])c1ccc(CNCCc2ccccc2)cc1 | i | -7 | -7 | i | 65* | 1 | 64* | 2 | 27 | 9
CN1C(=O)C(=Cc2ccc(N(C)C)c([N+](=O)[O-])c2)C(=O)N(C)C1=O | i | x | x | x | x | x | x | x | x | x
COc1ccc(/C=C/C(=O)c2c(O)n(CCC3=CCCCC3)c(=O)[nH]c2=O)cc1OC | i | -25 | -11 | i | 1 | -3 | x | x | x | x
CCOC(=O)C1(CCc2ccccc2)CCN(Cc2ccc(NC(C)=O)cc2)CC1 | i | -2 | -1 | i | 7 | 1 | x | x | x | x
C=CCn1c(O)c(C=NC2CCN(Cc3ccccc3)CC2)c(=O)[nH]c1=O | i | -13 | -14 | i | 2 | 3 | x | x | x | x
CC1C2Cc3ccc(O)cc3C1(C)CCN2CC1CC1 (stereo not given) | x | 12 | x | x | 1 | x | x | x | x | x
O=C(NCCN1CCC2(CC1)C(=O)NCN2c1ccccc1)c1ccc(F)c(F)c1 | x | 103* | x | x | 110* | x | 102* | 67* | 104* | 87*
O=C(c1ccc(Cl)cc1)C1CCCN(Cc2ccc3c(c2)OCCO3)C1 (stereo not given) | i | 12 | -7 | i | 9 | -2 | x | x | x | x
Cc1ccc(OC(F)F)c(N2C(=O)C3C4CCC(O4)C3C2=O)c1 (stereo not given) | x | 7 | -2 | i | 3 | -1 | x | x | x | x
c1ccc2c(c1)CC1CNCc3cccc(c31)S2 (stereo not given) | i | 6 | 5 | i | 73* | -2 | 93* | 5 | 79* | -3
SMILES | TMEM16A inh | TAAR1 antag | CRFR2-BP antag | ANO1 activ | TAAR1 ag | CRFR2-BP ag | TAAR1 ag confirm | Ga16 ag counter | TAAR1 desensitize | Ga16 antag count
COc1cc(OC)c(OC)cc1CNCCc1ccc(F)cc1 | i | -25 | 6 | i | 5 | -1 | x | x | x | x
C=CC1C[N+]2(C)CCC1CC2C(O)c1ccnc2ccccc12 (stereo not given) | x | 15 | x | x | 1 | x | x | x | x | x
COc1ccc2[nH]c3c(c2c1)CCNC3 | i | -14 | 2 | i | 44* | -1 | 59* | 0 | 27 | 5
CCCCn1nnnc1C(c1cccs1)N1CCC2(CC1)C(=O)NCN2c1ccccc1 (stereo not given) | x | 24 | x | x | 1 | x | x | x | x | x
Cc1oc(-c2cccs2)nc1CSCC(=O)N1CCC2(CC1)OCCO2 | i | 1 | 11 | i | 2 | 0 | x | x | x | x
Cc1ccc2cc(CNCCc3ccccc3C)c(=O)[nH]c2c1 | i | 81* | -19 | i | 76* | 0 | 83* | 4 | 92* | 3
CCC(C)n1c(O)c(C=NCCc2ccccc2)c(=O)[nH]c1=S (stereo not given) | i | 5 | -68 | i | 69* | -1 | 60* | 1 | 14 | 8
O=[N+]([O-])c1ccc(NCc2ccccc2)c2nonc12 | i | 107* | i | x | 954* | 493* | 496* | 650* | 105* | 103*
Cc1cc(C)cc(N2C(=O)NC(=O)/C(=C\C=C\c3ccco3)C2=O)c1 | i | 23 | -55 | i | 50* | 6 | 72* | 47* | 40 | 16
O=C(NCCN1CCC2(CC1)C(=O)NCN2c1ccccc1)c1cccc(F)c1 | x | 74* | x | x | 60* | x | 39* | 21* | 54* | 31*
C=CCn1c(O)c(C(CC)=NCCc2ccccc2)c(=O)[nH]c1=O | i | 30 | -11 | i | 74* | -1 | 78* | 5 | 40 | 5
CCOC(=O)c1ccccc1C(=O)OCC | i | -2 | 23 | i | -1 | 6 | x | x | x | x
Cc1cccc(N2C(=O)NC(=O)/C(=C\c3cc(C)n(-c4sc5c(c4C#N)CCCC5)c3C)C2=O)c1C | i | 9 | -54 | i | 5 | 13 | x | x | x | x
CCOC(=O)c1c(-n2c(C)cc(C=C3C(=O)NC(=O)NC3=O)c2C)sc2c1CCCC2 | i | 35 | -42 | i | 47* | 9 | 53* | 28* | 44 | 38*
Cc1cc(N2CCNC[C@@H]2C)ccc1N1CCN[C@@H](C)C1 | x | 9 | x | x | 0 | x | x | x | x | x
O=c1cc(C(F)(F)F)c2cc3c4c(c2o1)CCCN4CCC3 | i | 95* | -134 | i | 195* | 173* | 89* | 112* | 70* | 75*
